Reference: ChEMBL document CHEMBL1914459 (Bioorg Med Chem Lett, 2011)

Key:
[1] = target: T1, Prostaglandin D2 receptor 2 (Homo sapiens, UniProt Q9Y5Y4); experiment: Displacement of [3H]PGD2 from human CRTH2 receptor
T1 sequence (Q9Y5Y4 whole entry): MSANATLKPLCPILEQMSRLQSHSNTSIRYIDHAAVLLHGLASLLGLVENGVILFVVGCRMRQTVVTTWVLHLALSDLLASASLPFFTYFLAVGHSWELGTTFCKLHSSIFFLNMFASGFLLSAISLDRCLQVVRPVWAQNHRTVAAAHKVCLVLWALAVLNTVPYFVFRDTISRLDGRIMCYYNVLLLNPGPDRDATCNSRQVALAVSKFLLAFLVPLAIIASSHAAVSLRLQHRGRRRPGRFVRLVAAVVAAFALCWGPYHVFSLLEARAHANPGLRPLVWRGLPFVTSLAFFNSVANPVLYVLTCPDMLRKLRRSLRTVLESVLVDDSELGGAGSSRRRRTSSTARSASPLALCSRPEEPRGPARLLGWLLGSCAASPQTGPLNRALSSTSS
In short: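 Radioligand binding with ³H-PGD₂ as the labelled ligand; IC₅₀ reported as mean of n >2 measurements.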

[2] = Inhibition of human recombinant aldose reductase 2 after 15 mins by spectrophotometry analysis
[3] = Lipophilicity, log D of the compound at pH 7.4; settings: buffer
[4] = Intrinsic clearance in rat hepatocytes assessed as per 1 x 10^6 cells
[5] = target: Aldehyde reductase AKR1A1 (Homo sapiens); experiment: Inhibition of human recombinant aldose reductase 1 after 15 mins by spectrophotometry analysis
[6] = Volume of distribution at steady state in Sprague-Dawley rat at 1 mg/kg, iv; assay type: ADME, organism-based; design: dose 1 mg/kg, route intravenous; settings: in vivo, read-out: Vdss
[7] = Half life in Sprague-Dawley rat at 1 mg/kg, iv; assay type: ADME, organism-based; design: dose 1 mg/kg, route intravenous; settings: in vivo
[8] = Oral bioavailability in Sprague-Dawley rat at 3 mg/kg; assay type: ADME, organism-based; settings: in vivo
[9] = Clearance in Sprague-Dawley rat at 1 mg/kg, iv; assay type: ADME, organism-based; design: dose 1 mg/kg, route intravenous; settings: in vivo
Cytochrome P450 2C9 = Cytochrome P450 2C9 (Homo sapiens, UniProt P11712); experiment: Inhibition of CYP2C9; assay type: ADME
Homo sapiens = organism: Homo sapiens; experiment: Selectivity ratio of IC50 for human recombinant aldose reductase 1 to IC50 for human CRTh2 receptor
In short: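 Ratio of two IC50s from separate assays. […] ALR1 activity was followed at […] as NADPH oxidation, at 22 °C. All reagents except NADPH were preincubated 15 min before NADPH started the reaction. Initial linear rates were corrected for non-enzymatic NADPH oxidation, and % inhibition was taken against no-compound control.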

[10] = Oral bioavailability in Sprague-Dawley rat at 4 mg/kg; assay type: ADME, organism-based; settings: in vivo
[11] = target: T1, Prostaglandin D2 receptor 2; experiment: Antagonist activity at human CRTh2 receptor expressed in HEK cells assessed as inhibition of PGD2-induced calcium flux; assay type: functional, cell-based, HEK293

Sequence of Cytochrome P450 2C9 (P11712 whole entry): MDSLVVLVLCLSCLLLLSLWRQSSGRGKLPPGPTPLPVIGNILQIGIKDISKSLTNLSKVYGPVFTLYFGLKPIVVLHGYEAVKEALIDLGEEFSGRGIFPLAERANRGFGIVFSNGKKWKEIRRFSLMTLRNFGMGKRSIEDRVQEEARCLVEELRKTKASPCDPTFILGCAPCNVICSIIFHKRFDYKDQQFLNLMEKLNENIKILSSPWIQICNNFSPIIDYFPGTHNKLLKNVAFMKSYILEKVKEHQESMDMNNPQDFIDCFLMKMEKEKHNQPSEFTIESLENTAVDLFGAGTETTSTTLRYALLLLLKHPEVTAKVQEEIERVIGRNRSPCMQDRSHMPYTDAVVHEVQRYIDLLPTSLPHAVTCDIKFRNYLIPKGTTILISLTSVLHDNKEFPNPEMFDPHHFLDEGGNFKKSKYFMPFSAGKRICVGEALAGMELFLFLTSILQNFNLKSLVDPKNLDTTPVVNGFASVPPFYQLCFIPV

Row | Compound | IC50 [1] [µM] | IC50 [2] [µM] | logD [3] | hepatocyte CLint [4] [µL/min/1e6 cells] | further results
1 | Cc1c(Sc2ccc(Cl)cc2)c2ccc(Cl)cc2n1CC(=O)O | 0.042 | 2 | 2.5 | 64 | 
2 | Cc1c(Oc2ccc(Cl)cc2)c2cc(F)ccc2n1CC(=O)O | 0.005 |  | 1.3 | < 3 | 
3 | Cc1c(S(=O)(=O)c2ccc(Cl)cc2)c2c(NS(C)(=O)=O)cccc2n1CC(=O)O | 0.0079 | > 5.84 | -0.8 |  | IC50 [5]: 0.063 µM
4 | Cc1c(Sc2ccc(Cl)cc2)c2cccc(Cl)c2n1CC(=O)O | 0.06 | 11.2 | 2 | 75 | 
5 | CC(=O)Nc1cccc2c1c(Oc1ccc(Cl)cc1)c(C)n2CC(=O)O | 0.018 |  | -1.4 |  | 
6 | Cc1c(Oc2ccc(Cl)cc2)c2c(NS(C)(=O)=O)cccc2n1CC(=O)O | 0.0035 |  | -1 | 8 | Vd [6]: 1.7 L/kg; half-life [7]: 1.4 h; bioavailability [8]: > 46%; clearance [9]: 20 mL/min/kg
7 | Cc1c(Sc2ccc(Cl)cc2)c2c(-c3nccs3)cccc2n1CC(=O)O | 0.0035 |  |  |  | 
8 | Cc1c(Oc2ccc(Cl)cc2)c2c(-c3ccccc3)cccc2n1CC(=O)O | 0.004 |  |  | 14 | 
9 | O=C(O)Cn1cc(Sc2ccc(Cl)cc2)c2cc(Cl)ccc21 | 0.089 |  |  |  | 
10 | COc1ccc(Sc2c(C)n(CC(=O)O)c3ccc(C)cc23)cc1 | 0.0071 | 0.251 | 1 | 24 | IC50 [5]: 0.282 µM
11 | Cc1c(F)ccc2c1c(Sc1ccc(Cl)cc1)c(C)n2CC(=O)O | 0.0013 | 3.55 | 2.2 |  | IC50 [5]: 2.24 µM
12 | Cc1c(Sc2ccc(Cl)cc2)c2c(S(C)(=O)=O)cccc2n1CC(=O)O | 0.011 |  | 0.6 |  | 
13 | Cc1ccc2c(c1)c(Sc1ccc(S(C)(=O)=O)cc1)c(C)n2CC(=O)O | 0.0014 | > 10 | -0.1 | 7 | IC50 (Cytochrome P450 2C9): 5.2 µM
14 | COc1cccc(S(=O)(=O)c2c(C)n(CC(=O)O)c3ccc(C)cc23)c1 | 0.071 | 0.724 | -0.4 | 14 | Ratio IC50 (Homo sapiens): < 20; IC50 [5]: 0.115 µM
15 | Cc1c(Sc2ccc(Cl)cc2)c2cc(Cl)ccc2n1Cc1nnn[nH]1 | 1.47 |  |  |  | 
16 | CC(=O)Nc1ccc2c(c1)c(Sc1ccc(Cl)cc1)c(C)n2CC(=O)O | 0.056 |  | 0.2 | 8 | 
17 | Cc1c(Sc2ccc(Cl)cc2)c2c(NS(C)(=O)=O)cccc2n1CC(=O)O | 0.0018 | > 5.31 | 0.2 | 6 | Vd [6]: 1.1 L/kg; bioavailability [10]: 42%; IC50 (Cytochrome P450 2C9): 10 µM; half-life [7]: 1.7 h; clearance [9]: 11 mL/min/kg
18 | Cc1c(Sc2ccc(Cl)cc2)c2c(Cl)nccc2n1CC(=O)O | 0.032 |  | 0.9 |  | 
19 | Cn1c(CC(=O)O)c(Sc2ccccc2)c2ccccc21 | 0.794 |  |  |  | 
20 | Cc1ccc2c(c1)c(S(=O)(=O)c1ccc(Cl)cc1)c(C)n2CC(=O)O | 0.026 | 6.31 | 0.1 |  | 
21 | Cc1ccc2c(c1)c(Sc1ccccc1Cl)c(C)n2CC(=O)O | 0.0026 | 11.2 | 1.7 | 24 | 
22 | CNC(=O)c1cccc2c1c(Sc1ccc(Cl)cc1)c(C)n2CC(=O)O | 0.045 |  | -0.9 | < 3 | 
23 | CCS(=O)(=O)Nc1cccc2c1c(Oc1ccc(Cl)cc1)c(C)n2CC(=O)O | 0.036 |  |  |  | 

Row | Compound | IC50 [1] [µM] | IC50 [2] [µM] | logD [3] | hepatocyte CLint [4] [µL/min/1e6 cells] | further results
24 | Cc1ccc2c(c1)c(S(=O)(=O)c1c(Cl)cccc1Cl)c(C)n2CC(=O)O | 0.126 |  |  |  | 
25 | Cc1c(Sc2ccc(Cl)cc2)c2cc(Cl)ccc2n1C(C)C(=O)O (stereo not drawn) | 0.501 |  |  |  | 
26 | Cc1c(Sc2ccc(Cl)cc2)c2cc(F)ccc2n1CC(=O)O | 0.0016 | > 7.94 | 1.8 | 19 | IC50 [5]: 3.16 µM
27 | CCS(=O)(=O)c1ccc(Oc2c(C)n(CC(=O)O)c3ccc(C(F)(F)F)cc23)cc1 | 0.0035 | > 10 | 0.3 |  | IC50 [5]: 3.98 µM
28 | Cc1ccc2c(c1)c(Sc1ccc(Cl)cc1)c(C)n2CC(=O)O | 0.015 |  |  | 18 | IC50 [11]: 0.087 µM; IC50 (Cytochrome P450 2C9): 0.8 µM
29 | Cc1ccc2c(c1)c(S(=O)(=O)c1ccccc1Cl)c(C)n2CC(=O)O | 0.178 |  |  | 21 | 
30 | CCN(C(C)=O)c1cccc2c1c(Sc1ccc(Cl)cc1)c(C)n2CC(=O)O |  |  | 1.6 |  | 
31 | Cc1c(Sc2ccc(Cl)cc2)c2ccc(S(C)(=O)=O)cc2n1CC(=O)O | 0.159 |  | 0.8 | < 3 | 
32 | Cc1c(Sc2ccc(Cl)cc2)c2cc(-c3ccccc3)ccc2n1CC(=O)O | 0.0035 | 4.47 | 3.7 |  | IC50 [5]: 1.78 µM
33 | Cc1c(Sc2ccc(Cl)cc2)c2cc(S(C)(=O)=O)ccc2n1CC(=O)O | 0.071 |  | 0.5 |  | 
34 | Cc1c(Sc2ccc(Cl)cc2)c2cc(Cl)ccc2n1CC(=O)O | 0.013 |  |  |  | IC50 [11]: 0.035 µM
35 | Cc1c(S(=O)(=O)c2ccc(Cl)cc2)c2cc(F)ccc2n1CC(=O)O | 0.0071 |  | -0.2 | < 3 | 
36 | Cc1c(Sc2ccc(Cl)cc2)c2c(-c3cnccn3)cccc2n1CC(=O)O | 0.0006 |  | 0 | 12 | 
37 | Cc1c(Sc2ccc(Cl)cc2)c2c(Cl)cccc2n1CC(=O)O | 0.025 | 5.01 | 2.2 |  | IC50 [5]: 1.78 µM
38 | Cc1ccc2c(c1)c([S+]([O-])c1ccc(Cl)cc1)c(C)n2CC(=O)O (stereo not drawn) | 1 |  | 0.1 | < 5 | 
39 | Cc1ccc2c(c1)c(Sc1cccc(Cl)c1)c(C)n2CC(=O)O | 0.003 | 3.16 | 1.9 | 31 | 
40 | Cc1ccc2c(c1)c(S(=O)(=O)c1cccc(Cl)c1)c(C)n2CC(=O)O | 0.079 |  |  |  | 
41 | Cc1c(Sc2ccc(Cl)cc2)c2c(-c3ccccc3)cccc2n1CC(=O)O | 0.001 |  | 2.6 | 25 | 
42 | Cc1ccc2c(n1)c(Sc1ccc(Cl)cc1)c(C)n2CC(=O)O | 0.056 |  | 0.4 |  | 
43 | Cc1c(Sc2ccc(Cl)cc2)c2cc(Cl)c(C#N)cc2n1CC(=O)O | 0.178 |  |  | 29 | 
44 | Cc1c(Sc2ccc(Cl)cc2)c2c(C#N)c(Cl)ccc2n1CC(=O)O | 0.0061 | 4.73 | 1.6 | 6 | IC50 [5]: 2.24 µM
45 | Cc1c(Oc2ccc(Cl)cc2)c2cc(C(F)(F)F)ccc2n1CC(=O)O | 0.011 |  | 2.3 |  | 
